Converted amounts (≈) assume the structure as drawn.
Tests used:
Assay type in all cases: functional
[1] = test system: Pectobacterium atrosepticum; assay: Antimicrobial activity against Erwinia carotovora subsp. atroseptica DSM 30184 after 24 hrs by broth microdilution method; conditions: DSM 30184, 24 h
Outline: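 CLSI broth microdilution in nutrient broth with an inoculum of 5 x 10^4 CFU/well. MIC was read after 24 h at 28°C under aerobic growth.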

Escherichia coli [2] = assay: Antimicrobial activity against Escherichia coli DH5alpha harboring plasmid pLBII carrying beta-lactamase CAR-1 gene after 24 hrs by broth microdilution method
Outline: (§1)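 MIC by CLSI broth microdilution in Mueller-Hinton broth at 37°C. Inoculum was 5 x 10^4 CFU/well, and growth was aerobic.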

Escherichia coli [3] = assay: Antimicrobial activity against Escherichia coli DH5alpha harboring plasmid BC-SK after 24 hrs by broth microdilution method; outline: as §1

| Structure (SMILES) | MIC [1] | MIC (Escherichia coli [2]) | MIC (Escherichia coli [3]) |
| --- | --- | --- | --- |
| C[C@H]1[C@H](NC(=O)/C(=N\OC(C)(C)C(=O)O)c2csc(N)n2)C(=O)N1S(=O)(=O)O [AZTREONAM] | 16 µg/mL (≈ 36.7 µM) | 0.25 µg/mL (≈ 0.574 µM) | – |
| C[C@@H](O)[C@H]1C(=O)N2C(C(=O)O)=C(SCCNC=N)C[C@H]12 [IMIPENEM ANHYDROUS] | 0.12 µg/mL (≈ 0.401 µM) | – | – |
| CC1(C)S[C@@H]2[C@H](NC(=O)[C@H](N)c3ccccc3)C(=O)N2[C@H]1C(=O)O [AMPICILLIN] | 0.25 µg/mL (≈ 0.715 µM) | 4 µg/mL (≈ 11.4 µM) | 1 µg/mL (≈ 2.86 µM) |
| CC(=O)OCC1=C(C(=O)O)N2C(=O)[C@@H](NC(=O)Cc3cccs3)[C@H]2SC1 [CEPHALOTHIN] | 1 µg/mL (≈ 2.52 µM) | 64 µg/mL (≈ 161 µM) | 16 µg/mL (≈ 40.4 µM) |
| CO/N=C(\C(=O)N[C@@H]1C(=O)N2C(C(=O)O)=C(COC(C)=O)CS[C@H]12)c1csc(N)n1 [CEFOTAXIME] | 1 µg/mL (≈ 2.2 µM) | 16 µg/mL (≈ 35.1 µM) | 0.06 µg/mL (≈ 0.132 µM) |
| CO/N=C(\C(=O)N[C@@H]1C(=O)N2C(C(=O)O)=C(COC(N)=O)CS[C@H]12)c1ccco1 [CEFUROXIME] | 0.5 µg/mL (≈ 1.18 µM) | 256 µg/mL (≈ 603 µM) | 4 µg/mL (≈ 9.43 µM) |
| C[C@@H](O)[C@H]1C(=O)N2C(C(=O)O)=C(S[C@@H]3CN[C@H](C(=O)N(C)C)C3)[C@H](C)[C@H]12 [MEROPENEM] | 0.25 µg/mL (≈ 0.652 µM) | 0.06 µg/mL (≈ 0.156 µM) | 0.03 µg/mL (≈ 0.0782 µM) |
| CO/N=C(\C(=O)N[C@@H]1C(=O)N2C(C(=O)[O-])=C(C[N+]3(C)CCCC3)CS[C@H]12)c1csc(N)n1 | 2 µg/mL (≈ 4.16 µM) | – | – |
| CC(C)(O/N=C(\C(=O)N[C@@H]1C(=O)N2C(C(=O)[O-])=C(C[n+]3ccccc3)CS[C@H]12)c1csc(N)n1)C(=O)O [CEFTAZIDIME] | 16 µg/mL (≈ 29.3 µM) | 1 µg/mL (≈ 1.83 µM) | 0.5 µg/mL (≈ 0.915 µM) |
| CO[C@@]1(NC(=O)Cc2cccs2)C(=O)N2C(C(=O)O)=C(COC(N)=O)CS[C@@H]21 [CEFOXITIN] | 8 µg/mL (≈ 18.7 µM) | 8 µg/mL (≈ 18.7 µM) | 4 µg/mL (≈ 9.36 µM) |
| CCN1CCN(C(=O)N[C@@H](C(=O)N[C@@H]2C(=O)N3[C@@H]2SC(C)(C)[C@@H]3C(=O)O)c2ccccc2)C(=O)C1=O [PIPERACILLIN] | 64 µg/mL (≈ 124 µM) | 2 µg/mL (≈ 3.86 µM) | 1 µg/mL (≈ 1.93 µM) |
| CC1(C)S[C@@H]2[C@H](NC(=O)[C@H](C(=O)O)c3ccsc3)C(=O)N2[C@H]1C(=O)O [TICARCILLIN] | 4 µg/mL (≈ 10.4 µM) | 8 µg/mL (≈ 20.8 µM) | 4 µg/mL (≈ 10.4 µM) |
| CO[C@@]1(NC(=O)C(C(=O)O)c2ccsc2)C(=O)N2[C@@H](C(=O)O)C(C)(C)S[C@@H]21 (some centres undefined) [TEMOCILLIN] | 64 µg/mL (≈ 154 µM) | 16 µg/mL (≈ 38.6 µM) | 16 µg/mL (≈ 38.6 µM) |
